In ChEMBL document CHEMBL2057168, “(1aR,5aR)1a,3,5,5a-Tetrahydro-1H-2,3-diaza-cyclopropa[a]pentalene-4-carboxylic acid (MK-1903): a potent GPR109a agonist that lowers free fatty acids in humans” (J Med Chem, 2012):
Calls of active or inactive are those of the source. The calls are words filed in the database; no cut-off is given here.

Key:
Mus musculus = assay: Toxicity in C57/Bl6 mouse assessed as increase in cutaneous blood flow in ear at 100 mg/kg, ip after 5 mins relative to vehicle treated control by laser doppler flowmetry; format: organism-based; set-up: dose 100 mg/kg, route intraperitoneal; settings: in vivo
Procedure, shortened: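 Male C57/Bl6 mice (8–10 weeks, ~25 g) anesthetized with Nembutal ip (80 mg/10 mL/kg). Ear perfusion recorded by laser Doppler imaging: 3 min baseline, then vehicle (PBS, 40% HPBCD or 0.5% methylcellulose) or compound given ip at 5 mL/kg through a preinserted syringe, with readings for ~15 min. Expressed as % change of perfusion over baseline.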

Homo sapiens [1] = assay: Toxicity in human assessed as occurrence of flushing at 5 to 200 mg, po administered as single dose; format: organism-based; settings: in vivo
Homo sapiens [2] = assay: Toxicity in po dosed human assessed as occurrence of flushing administered as single dose; format: organism-based; settings: in vivo
Procedure, shortened: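 Healthy human volunteers received single oral doses. Flushing was recorded as a subject-reported adverse event and scored with a flushing symptoms questionnaire. It was compared qualitatively against a 1 g Niaspan dose.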

[3] = Terminal half life in rhesus monkey; format: ADME, organism-based, Macaca mulatta; settings: in vivo, read-out: beta t1/2 (converted)
[4] = Cmax in human at 100 mg, po BID administered on day 1 followed by 2-day wash out period after which dosing continued up to day 11 measured on day 4; format: ADME, organism-based; set-up: dose 100 mg, route oral; settings: in vivo
Procedure, shortened: (§1)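 Double-blind, placebo-controlled, randomized dose-escalation study in healthy male volunteers, six cohorts of eight (six active, two placebo). Oral dose on day 1, two-day washout, then dosing days 4–11; the 200 mg qd cohort was titrated over days 1–4. Venous blood taken predose and at 0.5–12 h on days 1, 4 and 11; plasma drug measured. τ 12 h (bid), 24 h (qd), 8 h (tid), 6 h (qid).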

[5] = Cmax in human at titreated po dose administered from day 1 to 4 followed by 200 mg, po QD administered up to day 11 measured on day 11; format: ADME, organism-based; set-up: dose 200 mg, route oral; settings: in vivo
Procedure, shortened: (§2)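 Healthy male volunteers took part in a double-blind, randomized, placebo-controlled dose-escalation study, with cohorts of 8 (6 on drug, 2 on placebo). Each subject got an oral dose on day 1, then a 2-day washout, then dosing on days 4–11. The 200 mg qd group was titrated over days 1–4. Venous plasma was sampled predose and 0.5–12 h postdose on days 1, 4 and 11, and predose on days 5–10 for troughs.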

[6] = Cmax in human at 150 mg, po BID administered on day 1 followed by 2-day wash out period after which dosing continued up to day 11 measured on day 11; format: ADME, organism-based; set-up: dose 150 mg, route oral; settings: in vivo; procedure, shortened: as §2
Homo sapiens [7] = assay: Antidyslipidemic activity in dyslipidemia patient assessed as decrease in free fatty acid level at 150 mg administered TID during four week study; format: functional, organism-based
[8] = AUC (0 to 12 hrs) in human at 150 mg, po BID administered on day 1 followed by 2-day wash out period after which dosing continued up to day 11 measured on day 4; format: ADME, organism-based; set-up: dose 150 mg, time < 12 hr, route oral; settings: plasma; procedure, shortened: as §1
Homo sapiens [9] = assay: Antidyslipidemic activity in human assessed as decrease in free fatty acid level 175 mg, po QID administered on day 1 followed by 2-days wash out period after which dosing continued up to day 11 measured on day 4 and 11; format: functional, organism-based
Procedure, shortened: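 Healthy male volunteers in a randomized, double-blind, placebo-controlled multiple-dose study, six active and two placebo subjects per cohort. Oral dosing on day 1, two-day washout, then days 4–11, with titration over days 1–4 for the qd arm.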

[10] = Cmin in human at 100 mg, po BID administered on day 1 followed by 2-day wash out period after which dosing continued up to day 11 measured on day 4 at 12 hrs; format: ADME, organism-based; settings: in vivo, read-out: Cmin; procedure, shortened: as §2
[11] = Terminal half life in Sprague-Dawley rat at 2 mg/kg, iv; format: ADME, organism-based; set-up: dose 2 mg/kg, route intravenous; settings: in vivo, read-out: beta t1/2 (converted)
Procedure, shortened: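 Male Sprague-Dawley rats were dosed at 10 mg/kg po or 2 mg/kg iv in 80% PEG400/20% phosphate-buffered saline, fasted overnight before the oral dose. Jugular blood was sampled serially from 0.25 to 21 h over 24 h, and heparinized plasma was prepared. Drug was assayed by HPLC/MS/MS (quantitation range 1–2000 ng/mL).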

Cytochrome P450 2C9 = Cytochrome P450 2C9 (Homo sapiens, UniProt P11712); assay: Activity at CYP2C9; format: ADME
[12] = Tmax in human at 175 mg, po QID administered on day 1 followed by 2-days wash out period after which dosing continued up to day 11 measured on day 4; format: ADME, organism-based; settings: in vivo
Procedure, shortened: (§3)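 Double-blind, placebo-controlled, randomized multiple oral dose study in healthy male volunteers (cohorts of eight; six active, two placebo). Dose given on day 1, then a two-day washout, then dosing days 4–11; for the QD arm, subjects were titrated over days 1–4. Venous plasma sampled predose and 0.5, 1, 1.5, 2, 4, 6, 8, 10, 12 h postdose on days 1, 4 and 11. Tmax reported as median (min–max).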

[13] = Blood clearance in mouse; format: ADME, organism-based; settings: whole blood
Procedure, shortened: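 Pharmacokinetics across species; for mice, clearance determined in blood rather than plasma following dosing.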

[14] = Cmin in human at 50 mg, po BID administered on day 1 followed by 2-day wash out period after which dosing continued up to day 11 measured on day 11 at 12 hrs; format: ADME, organism-based; settings: in vivo, read-out: Cmin; procedure, shortened: as §2
[15] = Volume of distribution in rhesus monkey; format: ADME, organism-based, Macaca mulatta; settings: in vivo
[16] = Tmax in human at 150 mg, po BID administered on day 1 followed by 2-day wash out period after which dosing continued up to day 11 measured on day 11; format: ADME, organism-based; settings: in vivo; procedure, shortened: as §3
Cytochrome P450 2C8 = molecular target: T1, Cytochrome P450 2C8 (Homo sapiens, UniProt P10632); assay: Activity at CYP2C8; format: ADME
T1 sequence (P10632 whole entry): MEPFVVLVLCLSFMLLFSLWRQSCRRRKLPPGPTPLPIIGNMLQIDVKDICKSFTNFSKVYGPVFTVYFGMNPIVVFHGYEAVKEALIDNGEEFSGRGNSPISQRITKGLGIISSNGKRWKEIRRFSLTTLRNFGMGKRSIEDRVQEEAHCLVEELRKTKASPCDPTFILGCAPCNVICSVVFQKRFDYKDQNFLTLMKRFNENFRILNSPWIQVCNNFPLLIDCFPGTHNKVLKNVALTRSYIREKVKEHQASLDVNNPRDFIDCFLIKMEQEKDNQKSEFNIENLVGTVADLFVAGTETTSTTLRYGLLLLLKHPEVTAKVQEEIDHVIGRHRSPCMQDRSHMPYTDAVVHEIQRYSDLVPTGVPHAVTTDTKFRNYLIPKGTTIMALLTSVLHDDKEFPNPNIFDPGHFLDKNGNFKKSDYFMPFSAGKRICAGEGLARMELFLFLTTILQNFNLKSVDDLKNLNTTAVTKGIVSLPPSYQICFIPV

Homo sapiens [17] = assay: Cmin in human at 50 mg, po BID administered on day 1 followed by 2-day wash out period after which dosing continued up to day 11 measured on day 1 at 12 hrs; format: ADME, organism-based; settings: in vivo, BLD = below limit of detection; procedure, shortened: as §2
Rattus norvegicus [18] = assay: Antidyslipedic activity in fasted Sprague-Dawley rat assessed as decrease in free fatty acid level at 0.1 to 30 mg/kg, po by NEFA C-free fatty acid assay; format: functional; set-up: scale not given: the % may be the effect or the level left; settings: dose mg/kg 0.1-30
Procedure, shortened: (§4)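 Male Sprague-Dawley rats fasted, compound by oral gavage, serial plasma sampling after dosing for free fatty acids over a time course; vehicle-dosed control group.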

Rattus norvegicus [19] = assay: Antidyslipedic activity in fasted Sprague-Dawley rat assessed as decrease in free fatty acid level at 0.01 to 100 mg/kg, po by NEFA C-free fatty acid assay; format: functional; set-up: scale not given: the % may be the effect or the level left; settings: dose mg/kg 0.01-100; procedure, shortened: as §4

Cytochrome P450 2C9, sequence (P11712 whole entry): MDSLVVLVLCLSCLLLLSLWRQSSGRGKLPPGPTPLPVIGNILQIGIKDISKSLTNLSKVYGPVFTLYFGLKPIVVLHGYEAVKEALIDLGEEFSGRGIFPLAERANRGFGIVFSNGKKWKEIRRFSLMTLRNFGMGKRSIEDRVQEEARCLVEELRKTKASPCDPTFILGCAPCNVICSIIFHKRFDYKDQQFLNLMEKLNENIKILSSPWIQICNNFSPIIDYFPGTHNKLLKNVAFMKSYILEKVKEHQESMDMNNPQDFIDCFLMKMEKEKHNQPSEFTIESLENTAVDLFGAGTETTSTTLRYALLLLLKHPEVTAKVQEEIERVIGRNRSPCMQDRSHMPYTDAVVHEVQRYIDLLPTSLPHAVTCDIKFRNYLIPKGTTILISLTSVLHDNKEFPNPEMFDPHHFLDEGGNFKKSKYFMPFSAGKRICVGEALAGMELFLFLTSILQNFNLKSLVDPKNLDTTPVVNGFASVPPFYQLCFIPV

SMILES: O=C(O)c1n[nH]c2c1C[C@H]1C[C@@H]21
- Activity (Mus musculus): 30%
- Activity (Homo sapiens [1]): Toxic
- MTD (Homo sapiens [2]): 200 mg
- half-life [3]: 1.1 h
- Cmax [4]: 33.1 nM
- Cmax [5]: 49.8 nM
- Cmax [6]: 27.7 nM
- Activity (Homo sapiens [7]): Active
- AUC at 12 h [8]: 0.0803 µM·h
- Activity (Homo sapiens [9]): Active
- concentration at 12 h [10]: 0.083 nM
- half-life [11]: 2.4 h
- Activity (Cytochrome P450 2C9): Not Active
- Tmax [12]: 1 h
- clearance [13]: 10 mL/min/kg
- concentration at 12 h [14]: 0.045 nM
- Vd [15]: 0.21 L/kg
- Tmax [16]: 1 h
- Activity (Cytochrome P450 2C8): Not Active
- Cmin (Homo sapiens [17]): BLD
- Activity (Rattus norvegicus [18]): 90%
- Activity (Rattus norvegicus [19]): 90%
